Measured values taken from PubChem BioAssay AID504382 (The Scripps Research Institute Molecular Screening Center, 2011).
Among all 2,500 compounds or so, about 460 (18%) were called active. Only a sample is shown. Unmarked numbers belong to inactive results.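 How the source made its calls: active means mean activation above a cutoff of low control average plus 3 SD from the earlier screen (cut at about 12% in these data); inactive means the rest.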

Test: compound fluorescence interference without thin filaments, confirmation, artefact control for cardiac RTF calcium sensitizer project, biochemical (AID 504382)
Conditions: IANBD fluorescence interference counterscreen, buffer, EC20 Ca2+; at 7.2 µM; stronger effect = higher value; scaled: EC20 calcium 0, EC100 calcium 100
How it was run: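 Medium: MOPS/KCl/MgCl2/EGTA/NTA/DTT buffer, pH 7.2 | Reagent: EC20 calcium, 0.472 mM | Compound dosing: 7.2 µM single dose | Times: 15 min compound exposure at 25 °C | Signal: Fluorescence, 480/540 nm | Measure: Interference relative to controls | Repeats: Triplicate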

SMILES	fluorescence artifact activation
O=C1NC(c2ccccc2)=C(c2nc3ccccc3s2)C(c2ccc(O)cc2)N1 (centres undefined)	-0.03%
CC(OC(=O)/C(C#N)=C/c1ccc(N(C)C)cc1)C(=O)N(C)Cc1ccccc1 (centres undefined)	4.84%
CC[n+]1ccc(/C=C/c2c[nH]c3ccccc23)cc1	59.8% (active)
Cc1ccc(C(C)NC(=O)c2cccs2)cc1C (centres undefined)	174% (active)
CCN1/C(=C/c2ccc3cc(C)ccc3[n+]2CC)Sc2cc(C)ccc21	0.41%
O=C1S/C(=C/c2ccc(N3CCOCC3)o2)C(=O)N1Cc1c(F)cccc1Cl	5.76%
COc1ccc2c(c1)cc(C(=O)N[C@@H](CCSC)C(=O)N1CCC[C@H]1C(=O)O)n2C	1.37%
NC(=O)CC(NC(=O)Cc1ccc(Cl)cc1)c1ccc(N2CCN(c3ccccn3)CC2)c([N+](=O)[O-])c1 (centres undefined)	51.4% (active)
COc1cc(/C=C(\C#N)c2nc3ccccc3[nH]2)ccc1O	0.06%
COc1ccccc1NS(=O)(=O)c1cc([N+](=O)[O-])ccc1N/N=C/c1c(C)[nH]c2ccccc12	4.83%
CN1CCc2c(sc(/N=C/c3ccco3)c2C(N)=O)C1	0.04%
CN1CCN(CCNC(=O)Nc2ccc(Cl)cc2)CC1	3.25%
O=C(NCc1cccc(C(F)(F)F)c1)c1cccc2c1C(=O)c1ccc(N3CCC(Cc4ccccc4)CC3)cc1S2(=O)=O	0.26%
CCOc1ccc(NC(=S)c2ccncc2)cc1	0.07%
CCN(CC)c1ccc2cc(C(=O)Nc3ccccn3)c(=O)oc2c1	-0.06%
CCOc1ccc(N(C)c2ccc(/C=C3/SC(=S)NC3=O)cc2)cc1	0.1%
CCN(C(=O)c1cnc(NC(C)C)cc1C(F)(F)F)c1ccc(Cl)cc1	-0.05%
CC1(C)CC(=O)C2=C(C1)OC(N)=C(C#N)C21CCN(Cc2ccccc2)CC1	0.25%
Cc1noc(C)c1NC(=O)N(C)C[C@H]1Oc2c(NS(=O)(=O)c3cccs3)cccc2C(=O)N([C@H](C)CO)C[C@@H]1C	-0.07%
COc1ccc(NC(C)=O)cc1NC(=O)C1CCCN1C(=O)c1cccs1 (centres undefined)	-0.02%

SMILES	fluorescence artifact activation
CCN1C(=S)SC(=O)C1=C1C=C(C)N(Cc2ccco2)C(C)=C1	0.18%
CCOC(=O)c1sc2nc(C)nc(SCC(=O)NC3CCS(=O)(=O)C3)c2c1C (centres undefined)	8.03%
COc1ccc(N=C2NC(=O)S/C2=C\c2ccc(N(C)C)cc2)cc1	9.11%
CC1=Nc2ccccc2/C1=C/c1sc(=S)n(-c2cccc(C(=O)O)c2)c1O	0.55%
CCN(CC)c1ccc(/C=C2/SC(=O)N(C(C)C)C2=O)o1	8.25%
CCC12OC(=N)C(C#N)(C1C)C(C#N)(C#N)C(c1ccccc1)O2 (centres undefined)	-0.03%
CC(COC(=O)c1ccccc1)(COC(=O)c1ccccc1)/[N+]([O-])=C/c1ccccc1	9.45%
COC(=O)c1cc(N2CCN(C)CC2)nc2ccccc12	0.05%
N#C/C(=C/c1ccc(N2CCCCCC2)o1)c1cccc(F)c1	33.8% (active)
Cc1cc(C)n(-c2nc3ccccc3nc2Nc2ccc3[nH]c(=O)[nH]c3c2)n1	4.66%
O=C(NCc1cccc(F)c1)c1cccc2c1C(=O)c1ccc(N3CCCC3)cc1S2(=O)=O	-0.02%
CCCNC(=O)C12CCC(C)(C(=O)C1Br)C2(C)C (centres undefined)	0.01%
Cn1ncc(Cl)c1C(=O)Nc1cccc(Cl)c1	0.09%
CCOc1cc(C#N)ccc1OCC(=O)N1CCc2ccccc2C1	0.13%
c1ccc(CCC2=NCCn3cccc32)cc1	4.53%
Cc1cc(=O)oc2c3c(cc(OCC(=O)NCc4ccccn4)c12)OC(C)(C)CC3	0.25%
COc1ccccc1NC(=O)CC(=O)CSc1nnc(-c2ccc(C)cc2)n1-c1ccccc1	-0.03%
COC1=C/C(=C/c2c(N)n3cc(C)sc3nc2=O)C=CC1=O	-0.03%
Cc1noc(NS(=O)(=O)c2ccc(NC(=O)CSc3nc4c(cc3C#N)CCC4)cc2)c1C	0.31%
Cc1cc2nc(C3CCCN(C(=O)NCc4ccccc4)C3)[nH]c2cc1C (centres undefined)	8.15%

SMILES	fluorescence artifact activation
CC(=O)Nc1ccc(N2C(=O)CSC2c2ccc(F)cc2)cc1 (centres undefined)	47.7% (active)
CC(C)(C)c1ccc(-c2n[nH]c(=S)n2CC2CCCO2)cc1 (centres undefined)	34.7% (active)
CC(O)Cc1cn([C@@H](CCCCN)C(=O)N2CCNCC2)nn1 (some centres undefined)	0.06%
Cc1cc(/C=C2/C(=O)N(C)C(=S)N2C)ccc1N1CCCC1	23.6% (active)
CCn1nnnc1SCC(=O)N1CCCc2ccccc21	0.01%
CCN(CC(=O)Nc1c(F)cccc1F)C(=O)CNC(=O)COc1ccccc1	-0.06%
Cc1ccc(NS(=O)(=O)c2ccc(C(=O)N3CCN(c4ncccn4)CC3)cc2)cc1	0.15%
Cc1ccc(C)c(NC(=O)CCN2CCOCC2)c1	-0.02%
NC(=O)c1ccccc1N/C=C/C(=O)c1ccc(Cl)cc1Cl	1.35%
CSCCC(NC(=O)c1ccccc1Cl)C(=O)N1CCC1 (centres undefined)	-0.06%
Cc1cc(C)c(S(=O)(=O)Nc2ccc3[nH]c(=O)[nH]c3c2)c(C)c1	3.79%
O=C(NCc1ccco1)C1Cc2ccccc2CN1C(=O)c1ccco1 (centres undefined)	1040% (active)
CCOC(=O)C(C#N)C(c1cccnc1)c1c(C)[nH][nH]c1=O (centres undefined)	0.03%
CC(C)CCNC(=O)c1ccc2c(SCC(=O)O)c3c(nc2c1)CCC3	12.9% (active)
COc1cc(OC)cc(C(=O)N(Cc2ccco2)c2c(N)n(Cc3ccccc3)c(=O)[nH]c2=O)c1	0.01%
COc1ccc(N2CCN(C(=O)c3ccc(OCC4CCCO4)cc3)CC2)cc1 (centres undefined)	23.9% (active)
Cc1cc(C)c(C#N)c(SCc2nnc(-c3ccccc3)o2)n1	14.5% (active)
Cc1cc(C)c(NC(=S)N(C)C)c(C)c1	31.3% (active)
O=C(O)c1ccccc1CSc1nnnn1-c1ccccc1	13.5% (active)
